Screens as filed in PubChem BioAssay.
Only some compounds are listed: those with a hit (about 5.1% of all), similar ones and a draw of the others.
STAT1 activator – STAT1 signaling activators, primary screen, cell-based, HTS, luciferase reporter; NIH 3T3 STAT1-luciferase reporter, IFN-gamma, luminescence; 100% = IFN-gamma alone, no compound; activation (% of control), % at 5.5 µM; 200,000 compounds, 2.6% hits;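 active = activation above the screen-wide mean activation plus 3 SD, cut at about 130% in these data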
NF-kB expr up – activators of NF-kB expression in neurons, primary screen, cell-based, HTS; 190,000 compounds, 1.6% hits; human neuronal cells, NF-kB reporter expression; stronger effect = higher value; fold change at 12.5 µM; in the data active = fold change above about 3.3
STAT3 act – IL-6 driven STAT3 reporter potentiators, primary screen, U3A cells, luciferase, luminescence, MLSCN library | IL-6 STAT3-luciferase reporter; 100% = signal with IL-6 EC80 alone | activation (% of control), % at 5.6 µM | 190,000 compounds, 0.91% hits;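 active = activation above the screen-wide mean of compound activation plus 3 SD, cut at about 130% in these data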
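Test system: STAT3-luciferase reporter U3A cells; Detection: reporter luminescence signal; Times: 1 h compound pre-exposure, 6 h IL-6 stimulation, 37 °C; Benchmarks: IL-6-only high control; Also added: IL-6 stimulus at 33 ng/mL final.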
STAT3 blocker – IL-6 driven STAT3 reporter inhibitors, primary screen, U3A cells, luciferase, luminescence, MLSCN library | IL-6 STAT3-luciferase reporter; host cell line lacks STAT1 | inhibition, % at 5.5 µM | 190,000 compounds, 0.89% hits | AID 862, 2007;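 active = inhibition above the mean inhibition across all screened compounds plus 3 SD, cut at about 44% in these data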
STAT1 blocker – STAT1 signaling inhibitors, primary screen, cell-based, HTS, luciferase reporter; 200,000 compounds, 0.35% hits; inhibition, % at 5.5 µM; AID 920, 2007; NIH 3T3 STAT1-luciferase reporter, IFN-gamma, luminescence;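 active = inhibition above a set limit, the mean inhibition across all tested compounds plus 3 SD, cut at about 34% in these data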
APP 5'UTR act – activators of APP 5'UTR luciferase reporter, primary screen, SH-SY5Y cells; 190,000 compounds, 1% hits; activation, % at 2 µM; AID 1276, 2008; SH-SY5Y APP 5'UTR luciferase reporter, luminescence; zero percent = DMSO vehicle wells;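 active = activation above a set limit, based on mean plus 3 SD of controls, cut at about 140% in these data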
Numbers stand for hits.

Cn1cc(Cl)c(C(=O)Nc2nc3ccccc3s2)n1 was read as STAT1 activator 148.0, NF-kB expr up 4.4, STAT3 act inactive, STAT3 blocker inactive, STAT1 blocker inactive and APP 5'UTR act 146.2.
Screening COc1ccc(OCCC(=O)Nc2nccs2)cc1 returned STAT1 activator inactive, NF-kB expr up inactive, STAT3 act inactive, STAT3 blocker inactive, STAT1 blocker inactive and APP 5'UTR act inactive.
Screening CCN(C(=O)CSc1nnnn1-c1ccccc1)C1CCS(=O)(=O)C1 (stereo not given) returned STAT1 activator inactive, NF-kB expr up inactive, STAT3 act inactive, STAT3 blocker inactive, STAT1 blocker inactive and APP 5'UTR act inactive.
CCn1c(SCC(=O)NCc2ccco2)nc2ccccc2c1=O was read as STAT1 activator inactive, NF-kB expr up inactive, STAT3 act inactive, STAT3 blocker inactive, STAT1 blocker inactive and APP 5'UTR act inactive.
Cc1ccc(C)c(NC(=S)c2ccc3ccccc3n2)c1 was read as STAT1 activator 129.2, NF-kB expr up inactive, STAT3 act 154.5, STAT3 blocker inactive, STAT1 blocker inactive and APP 5'UTR act inactive.
COc1ccccc1/C=C/C(=O)Nc1cccc(C(C)=O)c1 was read as STAT1 activator inactive, NF-kB expr up inactive, STAT3 act inactive, STAT3 blocker inactive, STAT1 blocker inactive and APP 5'UTR act inactive.
`Cc1ccc2oc(-c3ccc(NC(=O)c4cccnc4)cc3)nc2c1` gave STAT1 activator 144, NF-kB expr up inactive, STAT3 act inactive, STAT3 blocker inactive, STAT1 blocker inactive and APP 5'UTR act 225.
O=C(O)c1ccc(CSc2nc3ccccc3o2)cc1 was read as STAT1 activator inactive, NF-kB expr up inactive, STAT3 act inactive, STAT3 blocker inactive, STAT1 blocker inactive and APP 5'UTR act inactive.
`COc1ccc(Oc2ccc(NC(=O)c3ccccc3C)cc2)cc1` gave STAT1 activator inactive, NF-kB expr up inactive, STAT3 act inactive, STAT3 blocker inactive, STAT1 blocker inactive and APP 5'UTR act inactive.
O=C(Nc1ccc(F)cc1)c1ccccc1F was read as STAT1 activator inactive, NF-kB expr up inactive, STAT3 act inactive, STAT3 blocker inactive, STAT1 blocker inactive and APP 5'UTR act inactive.
Screening Cc1ccn2cc(-c3ccc(NS(=O)(=O)c4ccccc4)cc3)nc2c1 returned STAT1 activator 130, NF-kB expr up inactive, STAT3 act inactive, STAT3 blocker inactive, STAT1 blocker inactive and APP 5'UTR act inactive.
Screening COc1ccc(C(c2c[nH]c3ccccc23)c2c[nH]c3ccccc23)cc1O returned STAT1 activator inactive, NF-kB expr up inactive, STAT3 act 192, STAT3 blocker inactive, STAT1 blocker inactive and APP 5'UTR act inactive.
For O=C(/C=C/c1cnc2ccccc2n1)NC12CC3CC(CC(C3)C1)C2 the results were STAT1 activator 150, NF-kB expr up inactive, STAT3 act inactive, STAT3 blocker inactive, STAT1 blocker inactive and APP 5'UTR act 190.
For O=C(CCN1C(=O)c2ccccc2C1=O)Nc1ccc(-c2nc3ccccc3s2)cc1 the results were STAT1 activator 142.5, NF-kB expr up inactive, STAT3 act inactive, STAT3 blocker inactive, STAT1 blocker inactive and APP 5'UTR act 136.5.
For Cc1cc(C(=O)Cn2nnc3ccccc3c2=O)c(C)n1-c1ccccc1F the results were STAT1 activator 129, NF-kB expr up inactive, STAT3 act inactive, STAT3 blocker inactive, STAT1 blocker inactive and APP 5'UTR act 197.
O=C(N/N=C/c1cn(-c2ccccc2)nc1-c1cccnc1)c1cccnc1 was read as STAT1 activator inactive, NF-kB expr up inactive, STAT3 act inactive, STAT3 blocker inactive, STAT1 blocker inactive and APP 5'UTR act inactive.
CN(C)/C=N/c1cnc(C(=O)c2ccc(Cl)cc2)n1C was read as STAT1 activator 146, NF-kB expr up 3.8, STAT3 act inactive, STAT3 blocker inactive, STAT1 blocker inactive and APP 5'UTR act inactive.
